Test results as given in ChEMBL document CHEMBL4627284, “Pyrimethamine conjugated histone deacetylase inhibitors: Design, synthesis and evidence for triple negative breast cancer selective cytotoxicity” (Bioorg Med Chem, 2020).
pIC50: −log10 of the molar value. Calls of active or inactive are those of the source. No cut-off for these calls is given here.

What was measured:
[1] = target: T1, Histone deacetylase 1 (Homo sapiens, UniProt Q13547); assay: Inhibition of human recombinant HDAC1 using fluorogenic HDAC substrate preincubated for 30 mins followed by substrate addition and measured after 15 mins by fluorogenic assay
T1 sequence (Q13547 whole entry): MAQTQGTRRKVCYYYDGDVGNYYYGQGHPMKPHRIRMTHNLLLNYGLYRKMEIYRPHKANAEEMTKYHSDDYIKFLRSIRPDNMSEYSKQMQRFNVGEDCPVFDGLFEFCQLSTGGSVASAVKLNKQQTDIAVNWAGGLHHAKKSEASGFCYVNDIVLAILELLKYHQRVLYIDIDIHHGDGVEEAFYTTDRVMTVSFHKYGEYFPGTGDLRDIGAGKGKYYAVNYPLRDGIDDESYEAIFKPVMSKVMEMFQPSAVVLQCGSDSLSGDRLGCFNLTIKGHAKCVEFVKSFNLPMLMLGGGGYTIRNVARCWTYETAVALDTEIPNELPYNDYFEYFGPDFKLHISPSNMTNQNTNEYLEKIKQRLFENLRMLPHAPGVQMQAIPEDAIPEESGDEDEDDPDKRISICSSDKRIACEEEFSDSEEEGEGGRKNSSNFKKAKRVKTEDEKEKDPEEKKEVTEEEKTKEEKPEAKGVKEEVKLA

[2] = target: T2, Protein deacetylase HDAC6 (Homo sapiens, UniProt Q9UBN7); assay: Inhibition of human recombinant HDAC6 using fluorogenic HDAC substrate 3 preincubated for 30 mins followed by substrate addition and measured after 15 mins by fluorogenic assay
T2 sequence (Q9UBN7 whole entry): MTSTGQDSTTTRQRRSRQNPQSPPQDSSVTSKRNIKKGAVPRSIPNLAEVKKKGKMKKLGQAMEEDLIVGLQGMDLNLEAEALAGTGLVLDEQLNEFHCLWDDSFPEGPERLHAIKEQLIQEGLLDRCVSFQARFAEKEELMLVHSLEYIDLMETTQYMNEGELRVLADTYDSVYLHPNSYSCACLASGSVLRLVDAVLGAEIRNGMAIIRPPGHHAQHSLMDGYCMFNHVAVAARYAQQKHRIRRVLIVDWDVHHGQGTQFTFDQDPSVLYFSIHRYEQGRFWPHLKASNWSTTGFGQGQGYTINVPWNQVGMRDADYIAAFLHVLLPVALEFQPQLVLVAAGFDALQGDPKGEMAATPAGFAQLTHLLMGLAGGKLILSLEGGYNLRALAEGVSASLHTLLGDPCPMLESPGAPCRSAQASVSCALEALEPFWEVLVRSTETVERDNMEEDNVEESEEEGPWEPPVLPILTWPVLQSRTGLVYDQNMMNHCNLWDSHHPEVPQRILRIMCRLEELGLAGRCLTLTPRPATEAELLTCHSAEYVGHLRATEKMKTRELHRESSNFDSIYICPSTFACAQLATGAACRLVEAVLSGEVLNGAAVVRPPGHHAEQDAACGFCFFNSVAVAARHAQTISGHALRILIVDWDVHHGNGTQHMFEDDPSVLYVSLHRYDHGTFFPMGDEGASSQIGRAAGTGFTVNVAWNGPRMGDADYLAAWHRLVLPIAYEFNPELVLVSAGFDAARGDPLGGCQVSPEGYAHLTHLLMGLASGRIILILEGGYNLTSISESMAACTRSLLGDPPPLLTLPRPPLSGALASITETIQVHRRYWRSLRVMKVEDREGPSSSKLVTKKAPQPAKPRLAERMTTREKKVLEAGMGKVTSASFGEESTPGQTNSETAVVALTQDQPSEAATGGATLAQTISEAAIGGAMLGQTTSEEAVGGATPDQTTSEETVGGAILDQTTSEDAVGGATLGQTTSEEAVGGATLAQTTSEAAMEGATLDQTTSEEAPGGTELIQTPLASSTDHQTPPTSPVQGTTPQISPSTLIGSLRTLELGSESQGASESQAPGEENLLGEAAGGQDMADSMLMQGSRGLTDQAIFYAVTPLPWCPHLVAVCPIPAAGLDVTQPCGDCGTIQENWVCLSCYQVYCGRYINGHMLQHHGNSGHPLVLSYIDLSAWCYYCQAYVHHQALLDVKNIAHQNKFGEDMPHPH

[3] = target: T3, Histone deacetylase 8 (Homo sapiens, UniProt Q9BY41); assay: Inhibition of human recombinant HDAC8 using fluorogenic HDAC substrate class 2A preincubated for 30 mins followed by substrate addition and measured after 15 mins by fluorogenic assay
T3 sequence (Q9BY41 whole entry): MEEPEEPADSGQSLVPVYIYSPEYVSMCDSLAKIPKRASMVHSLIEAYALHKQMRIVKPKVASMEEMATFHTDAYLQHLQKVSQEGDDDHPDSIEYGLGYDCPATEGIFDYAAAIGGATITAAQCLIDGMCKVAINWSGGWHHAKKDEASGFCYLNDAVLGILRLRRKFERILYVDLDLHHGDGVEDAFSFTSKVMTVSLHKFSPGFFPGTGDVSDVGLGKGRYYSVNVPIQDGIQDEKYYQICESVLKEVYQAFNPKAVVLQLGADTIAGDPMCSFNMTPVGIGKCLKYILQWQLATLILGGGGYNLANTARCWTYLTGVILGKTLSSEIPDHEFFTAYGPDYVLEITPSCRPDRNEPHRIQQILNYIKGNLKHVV

[4] = system: MDA-MB-231; assay: Cell cycle arrest in human MDA-MB-231 cells assessed as accumulation of cells at G2 phase at 15 uM incubated for 48 hrs RNase/PI staining based flow cytometry assay; type: functional
Summary of the method: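 MDA-MB-231 cells, 5*10⁶ per 10 cm plate, were grown in DMEM for 24 h and then dosed for 48 h from DMSO stocks (final DMSO 0.1%; DMSO as control). Cells were trypsinized, washed twice in cold PBS and fixed in 70% ethanol overnight at -20°C. They were treated with 200 ug/mL RNase for 30 min, stained with 50 ug/mL PI at RT for 30 min, and DNA content was read by flow cytometry.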

[5] = system: A549; assay: cells; type: functional, cell-based; conditions: Homo sapiens, A549, 72 h
[6] = system: MDA-MB-231; assay: cells; type: functional, cell-based; conditions: Homo sapiens, MDA-MB-231, 72 h
[7] = system: Vero; assay: cells; conditions: Chlorocebus sabaeus, 72 h
[8] = system: MCF7; assay: cells; type: functional, cell-based; conditions: Homo sapiens, MCF7, 72 h
[9] = target: Signal transducer and activator of transcription 3 (Homo sapiens) (UniProt P40763); assay: Inhibition of STAT3 in human MDA-MB-231 cells assessed as downregulation of cyclinD1 expression at 100 to 200 uM after 24 hrs by western blot analysis; type: cell-based
Signal transducer and activator of transcription 3 (Homo sapiens), sequence (P40763 whole entry): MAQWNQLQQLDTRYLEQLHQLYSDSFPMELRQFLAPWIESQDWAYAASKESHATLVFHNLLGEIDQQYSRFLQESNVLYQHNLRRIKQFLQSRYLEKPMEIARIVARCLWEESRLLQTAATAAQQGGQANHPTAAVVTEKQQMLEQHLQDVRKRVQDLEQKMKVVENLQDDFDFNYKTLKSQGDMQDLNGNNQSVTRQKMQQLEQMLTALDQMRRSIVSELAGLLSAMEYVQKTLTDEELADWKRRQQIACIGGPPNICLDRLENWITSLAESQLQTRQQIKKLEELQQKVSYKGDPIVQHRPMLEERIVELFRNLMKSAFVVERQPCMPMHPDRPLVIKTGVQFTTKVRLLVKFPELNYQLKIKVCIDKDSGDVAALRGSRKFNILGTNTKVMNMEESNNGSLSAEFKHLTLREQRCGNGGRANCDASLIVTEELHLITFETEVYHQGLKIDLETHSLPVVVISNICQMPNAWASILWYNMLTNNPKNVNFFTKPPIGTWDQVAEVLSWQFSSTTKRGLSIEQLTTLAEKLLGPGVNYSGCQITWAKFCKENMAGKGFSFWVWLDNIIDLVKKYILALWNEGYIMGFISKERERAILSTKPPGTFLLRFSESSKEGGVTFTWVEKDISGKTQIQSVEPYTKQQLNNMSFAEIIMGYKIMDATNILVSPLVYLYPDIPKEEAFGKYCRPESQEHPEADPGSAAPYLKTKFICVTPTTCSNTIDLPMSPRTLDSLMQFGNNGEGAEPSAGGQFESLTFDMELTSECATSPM
Summary of the method: (§1)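 MDA-MB-231 cells, 1*10⁶ per well, were grown in DMEM for 24 h, serum-starved for 24 h, then treated for 24 h from DMSO solutions (final DMSO 0.1%; DMSO control). Cells were lysed in RIPA with protease and phosphatase inhibitors and protein equalized by BCA. 20-40 µg was run on 4-20% gels and transferred to PVDF, which was blocked in 5% BSA. Primary antibodies were applied overnight and secondary for 1 h, and band intensities were quantified by infrared imaging.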

[10] = target: T4, Protein deacetylase HDAC6 (Homo sapiens) (UniProt Q9UBN7); assay: Inhibition of HDAC6 in human MDA-MB-231 cells assessed as accumulation of acetylated tubulin at 50 to 100 uM by western blot analysis; type: cell-based
T4 sequence (whole entry): T2 sequence (Q9UBN7 whole entry)
Summary of the method: (§2)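 MDA-MB-231 cells were grown in DMEM for 24 h, serum-starved for 24 h, then treated for 4 h (DMSO control). Lysates were made in RIPA with protease and phosphatase inhibitors and normalized by BCA. 20-40 µg was run on 4-20% gels and transferred to PVDF, which was blocked in 5% BSA. Membranes were probed overnight for acetyl-α-tubulin or acetyl-H4, then with secondary for 1 h, and bands were quantified by infrared imaging.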

[11] = target: Signal transducer and activator of transcription 3 (Homo sapiens) (UniProt P40763); assay: Inhibition of STAT3 in human MDA-MB-231 cells assessed as upregulation of p-p38 expression after 24 hrs by western blot analysis; type: cell-based; summary of the method: as §1
[12] = target: Signal transducer and activator of transcription 3 (Homo sapiens) (UniProt P40763); assay: Inhibition of STAT3 in human MDA-MB-231 cells assessed as effect on pSTAT3 expression at 50 to 100 uM after 24 hrs by western blot analysis; type: cell-based; summary of the method: as §1
[13] = target: Signal transducer and activator of transcription 3 (Homo sapiens) (UniProt P40763); assay: Inhibition of STAT3 in human MDA-MB-231 cells assessed as upregulation of Bcl-xLexpression after 24 hrs by western blot analysis; type: cell-based; summary of the method: as §1
[14] = target: T1, Histone deacetylase 1; assay: Inhibition of HDAC1 in human MDA-MB-231 cells assessed as accumulation of acetylated H4 at 50 to 100 uM by western blot analysis; type: cell-based; summary of the method: as §2

SMILES: CCc1nc(N)nc(N)c1-c1ccc(-c2cn(CCCCCCC(=O)NO)nn2)cc1
- pIC50 [1]: 7.35
- pIC50 [2]: 7.77
- pIC50 [3]: 6.11
- Activity [4]: Active
- pIC50 [5]: 4.18
- pIC50 [6]: 4.91
- pIC50 [7]: 4.40
- pIC50 [8]: 4.24

SMILES: CCc1nc(N)nc(N)c1-c1ccc(Cl)cc1 [PYRIMETHAMINE]
- inhibition [9]: Active
- inhibition [10]: inactive
- inhibition [11]: Dose-dependent effect
- inhibition [12]: inactive
- inhibition [13]: Active
- inhibition [14]: inactive
- pIC50 [6]: 3.62
- pIC50 [8]: 3.34

SMILES: CCc1nc(N)nc(N)c1-c1ccc(/C=C/C(=O)NO)cc1
- pIC50 [1]: 5.66
- pIC50 [2]: 6.40
- pIC50 [3]: 5.74

SMILES: CCc1nc(N)nc(N)c1-c1ccc(-c2ccc(/C=C/C(=O)NO)cc2)cc1
- pIC50 [1]: 5.43
- pIC50 [2]: 7.14
- pIC50 [5]: 5.00
- pIC50 [6]: 5.27
- pIC50 [7]: 5.16
- pIC50 [8]: 5.03
